Laboratory results as given in PMC2667967 (Cancer cell, 2008).
Each block holds one molecule with its values, some of them ahead of it. Non-standard residues stand in square brackets, D forms with d. No end group written: not given here. *: point of attachment. FITC = O=C1OC2(c3ccc(O)cc3Oc3cc(O)ccc32)c2ccc(NC(=S)*)cc21

Columns and labels:
GST-Bcl-2 [1] = biological target: T1, GST-Bcl-2 (Homo sapiens, UniProt P10415); assay: FP binding to GST-Bcl-2; details: 200 nM protein, 20 nM FITC peptide-r8, PBS pH 7.6, 25°C, triplicate
T1 sequence (P10415 whole entry, the tested form may be a part): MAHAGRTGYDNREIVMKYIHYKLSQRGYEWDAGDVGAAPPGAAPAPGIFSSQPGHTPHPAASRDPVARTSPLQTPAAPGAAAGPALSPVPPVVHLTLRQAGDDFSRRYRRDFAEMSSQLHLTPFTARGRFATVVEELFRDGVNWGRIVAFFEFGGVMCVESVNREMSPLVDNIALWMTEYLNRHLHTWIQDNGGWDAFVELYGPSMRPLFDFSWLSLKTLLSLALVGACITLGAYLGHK
Summary of the method: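 GST-Bcl-2 (200 nM) was incubated briefly with FITC-labelled, r8-fused test peptide (20 nM) in PBS, pH 7.6, at 25°C, in triplicate. GST-Bcl-XL and GST served as comparison proteins. Polarization was read at excitation 485 nm and emission 530 nm once the signal stabilized within 20 min. Kd was calculated from single-site binding curves and reported as mean ± SD.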

GST = assay: FP binding to GST; details: 200 nM protein, 20 nM FITC peptide-r8, PBS pH 7.6, 25°C
Summary of the method: (§1)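 Fluorescence polarization: 200 nM protein (GST or GST-Bcl-XL) was incubated with FITC-labelled r8 test peptide (20 nM) in PBS, pH 7.6, at 25°C, in triplicate. FP was read once the signal stabilized within 20 min (excitation 485 nm, emission 530 nm). Results are mean ± SD.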

GST-Bcl-XL [2] = biological target: GST-Bcl-XL (Homo sapiens, UniProt Q07817); assay: FP binding to GST-Bcl-XL; details: 200 nM protein, 20 nM FITC peptide-r8, PBS pH 7.6, 25°C
GST-Bcl-XL (Homo sapiens, UniProt Q07817), sequence (Q07817 whole entry): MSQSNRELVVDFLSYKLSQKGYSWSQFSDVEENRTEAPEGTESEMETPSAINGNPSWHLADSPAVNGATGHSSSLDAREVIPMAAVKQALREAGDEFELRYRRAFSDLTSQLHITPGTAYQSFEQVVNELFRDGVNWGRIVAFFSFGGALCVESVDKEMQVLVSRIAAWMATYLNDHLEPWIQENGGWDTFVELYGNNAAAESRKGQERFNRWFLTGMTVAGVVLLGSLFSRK
Summary of the method: as §1

GST-Bcl-2/1-90 [3] = biological target: GST-Bcl-2/1-90 (UniProt P10415); assay: fluorescence polarisation
GST-Bcl-2/1-90 (UniProt P10415), sequence (P10415 1-90): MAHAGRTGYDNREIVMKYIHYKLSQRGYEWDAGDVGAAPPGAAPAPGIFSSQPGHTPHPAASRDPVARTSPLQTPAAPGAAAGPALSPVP

GST-Bcl-2 [4] = biological target: T1, GST-Bcl-2; assay: FP competition assay, GST-Bcl-2; assay type: binding; details: 200 nM GST-Bcl-2, 20 nM FITC-NuBCP-r8, PBS pH 7.6, 25°C, triplicate
GST-Bcl-2 [5] = biological target: T1, GST-Bcl-2; assay: circular dichroism
[6] = tested on: various cancer cell lines; assay: Apoptosis induction, various cancer cell lines; assay type: cell-based
[7] = tested on: normal primary mammary epithelial cells; assay: Apoptosis of normal primary mammary epithelial cells; assay type: cell-based; details: 24 h, Annexin V; r8 conjugate
Summary of the method: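 Normal primary mammary epithelial cells were run alongside ZR-75-1 breast cancer cells. They were exposed to the r8-conjugated test peptide for 24 h in medium with 10% FBS. Apoptosis was read by Annexin V binding on flow cytometry.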

[8] = tested on: Jurkat cells stably expressing Bcl-2; assay: Apoptosis of Jurkat cells stably expressing Bcl-2; assay type: cell-based; details: Figure S3
Summary of the method: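 Jurkat cells stably carrying an empty neo vector or a Bcl-2 expression vector, with Bcl-2 levels checked by immunoblot. Cells were exposed to the test peptide (10 µM) in medium with 5% FBS for 36 h. Apoptosis was scored by DAPI nuclear morphology.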

Bcl-2^−/−MEFs = assay: Apoptosis of Bcl-2 knockout MEFs; assay type: cell-based, mouse; details: STS 0.1 µM or Bad BH3 peptide 10 µM, 36 h, DAPI
Summary of the method: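 Wild-type and Bcl-2−/− MEFs, with Bcl-2 status confirmed by immunoblotting, were exposed to staurosporine (0.1 µM) or Bad BH3 peptide (10 µM) for 36 h. Peptide treatments used medium with 10% FBS unless otherwise specified. Apoptosis was scored from nuclear morphology after DAPI staining.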

CEM leukemia cells = assay: Killing of CEM leukemia cells stably expressing Bcl-2; assay type: cell-based; details: Figure S4
Bax = Bax activation in Bcl-2 knockout MEFs; assay type: cell-based, mouse; details: NuBCP-9 10 µM 16 hr; or GFP-Nur77/478-504 cotransfected with Bcl-2
Summary of the method: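 Bcl-2−/− MEFs were run with wild-type MEFs and exposed to the test peptide (10 µM) for 16 hr. Alternatively, Bcl-2−/− MEFs were cotransfected with Bcl-2 (1 µg) plus GFP or GFP-Nur77/478-504 (1 µg). Active Bax was immunostained with 6A7 antibody and read by flow cytometry. Comparisons were treated vs untreated, or GFP-only vs Bcl-2-coexpressing cells from the same transfection.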

Bcl-B = assay: Co-IP with Bcl-B; assay type: binding; details: HEK293T
Summary of the method: (§2)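 HEK293T cells were transfected with GFP-Nur77/478-504 (2 µg), with or without a Myc-tagged Bcl-2 family member plasmid (0.8 µg). Lysates were immunoprecipitated and complexes detected by western blot. Input was 5% of lysate, and one of three experiments is shown.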

Bfl-1 = assay: Co-IP with Bfl-1; assay type: binding; details: HEK293T
Summary of the method: as §2

[9] = tested on: mitochondria (RFP-Mito), H460 cells; assay: Mitochondrial targeting in H460 cells; assay type: cell-based; details: FITC-D-NuBCP-9-r8 6 µM, 2 hr, or GFP fusions transfected 12 hr
Summary of the method: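 H460 cells on glass coverslips were transfected with RFP-Mito (50 ng) plus GFP fused to Nur77 residues 489–497 or 478–504 (50 ng) for 12 hr. In a second arm, cells were transfected with RFP-Mito for 12 hr and then treated with 6 µM FITC-labelled, r8-fused test peptide for 2 hr. Subcellular fluorophore localization was analysed by confocal microscopy.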

GST-Bcl-2 [10] = biological target: GST-Bcl-2 (UniProt P10415 1-239); assay: circular dichroism
GST-Bcl-2 (UniProt P10415 1-239), sequence (P10415 whole entry): as the sequence (P10415 whole entry, the tested form may be a part) above

GST-Bcl-2/1-90 [11] = biological target: GST-Bcl-2/1-90 (UniProt P10415 1-90); assay: fluorescence polarisation
GST-Bcl-2/1-90 (UniProt P10415 1-90), sequence (P10415 1-90): as the sequence (P10415 1-90) above

GST-Bcl-XL [12] = biological target: GST-Bcl-XL (UniProt Q07817-1 1-233); assay: fluorescence polarisation
GST-Bcl-XL (UniProt Q07817-1 1-233), sequence (Q07817 whole entry): as the sequence (Q07817 whole entry) above

D-NuBCP-9 (unlabeled, in vitro assays), sequence (P22736 whole entry, looked up): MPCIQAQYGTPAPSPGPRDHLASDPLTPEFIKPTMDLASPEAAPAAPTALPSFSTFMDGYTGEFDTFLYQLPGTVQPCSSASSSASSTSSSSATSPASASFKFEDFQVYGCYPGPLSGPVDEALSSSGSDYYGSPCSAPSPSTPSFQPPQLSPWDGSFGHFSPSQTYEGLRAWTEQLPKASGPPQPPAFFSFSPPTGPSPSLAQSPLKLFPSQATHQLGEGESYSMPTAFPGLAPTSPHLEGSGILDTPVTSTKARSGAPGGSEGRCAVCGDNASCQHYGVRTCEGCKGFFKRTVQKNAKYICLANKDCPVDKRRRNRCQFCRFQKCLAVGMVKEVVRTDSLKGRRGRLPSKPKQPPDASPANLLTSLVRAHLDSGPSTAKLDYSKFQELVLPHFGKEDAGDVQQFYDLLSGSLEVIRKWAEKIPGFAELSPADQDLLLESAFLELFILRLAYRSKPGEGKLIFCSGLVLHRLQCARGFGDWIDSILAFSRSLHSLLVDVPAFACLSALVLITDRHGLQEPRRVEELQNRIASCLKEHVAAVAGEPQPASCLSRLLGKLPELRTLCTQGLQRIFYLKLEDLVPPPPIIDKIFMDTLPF
FITC-D-NuBCP-9-r8, sequence (P22736 whole entry, looked up): as above

Kd (GST-Bcl-2/1-90 [3]): 2.5 µM
Molecule: FITC-D-NuBCP-9-r8 (from UniProt P22736 489-497) (peptide)

FP change with GST-Bcl-2 (GST-Bcl-2 [1]): little affected
Molecule: FITC-NuBCP-9/AA: FITC-labeled NuBCP-9/AA ({FITC}-ASRSLHSLA; also: r8 (D-Arg octamer) attached, end not given here)

Kd (GST-Bcl-2 [5]): 2 µM
stoichiometry N (GST-Bcl-2 [5]): 1
Molecule: D-NuBCP-9 (unlabeled, in vitro assays) (from UniProt P22736 489-497) (peptide)

stoichiometry N (GST-Bcl-2 [10]): 1
Molecule: FSRSLHSLL (peptide, UniProt P22736 489-497, looked up) [NuBCP-9 (unlabeled, in vitro assays)]

Kd (GST-Bcl-2/1-90 [11]): 1.7 µM
Molecule: {FITC}-FSRSLHSLL[dR][dR][dR][dR][dR][dR][dR][dR] (peptide, UniProt P22736 489-497, looked up) [FITC-NuBCP-9-r8]

Kd (GST-Bcl-XL [12]): 0.145 µM
Molecule: VHLTLRQAGDDFSRR (also: F5M-labelled Cys, position not given here) [F5M-Bcl-2 BH3 peptide]

The next lines start with the molecule.

Molecule: FITC-NuBCP-9: FITC-labeled NuBCP-9 (r8) ({FITC}-FSRSLHSLL; also: r8 (D-Arg octamer) attached, end not given here)
FP change with GST-Bcl-2 (GST-Bcl-2 [1]): induced a concentration-dependent FP of FITC-NuBCP-9 and FITC-D-NuBCP-9
FP change with GST (GST): neither GST-Bcl-XL nor GST, induced a concentration-dependent FP
FP change with GST-Bcl-XL (GST-Bcl-XL [2]): neither GST-Bcl-XL nor GST, induced a concentration-dependent FP

Molecule: CN(C)CC[C@H](CSc1ccccc1)Nc1ccc(S(=O)(=O)NC(=O)c2ccc(N3CCN(Cc4ccccc4-c4ccc(Cl)cc4)CC3)cc2)cc1[N+](=O)[O-] [ABT-737]
competition with FITC-NuBCP-9 binding to GST-Bcl-2 (GST-Bcl-2 [4]): failure of either a BH3 peptide (Bak BH3) or a potent small molecule inhibitor (ABT-737) that targets the Bcl-2 BH3- binding site to reduce FITC-NuBCP-9 binding to GST-Bcl-2

Molecule: NuBCP-20: 20 amino acid peptide (aa 480 to 499) of Nur77 (GDWIDSILAFSRSLHSLLVD; UniProt P22736 480-499, looked up, fragment)
apoptotic effect ([6]; r8 conjugate): potent apoptotic effect in various cancer cell lines
apoptotic potency relative to Bid BH3 peptide ([6]; various cancer cell lines): more potent than a BH3 peptide derived from the pro-apoptotic Bcl-2 family member Bid
apoptosis induction [7]: Neither NuBCP-20 nor NuBCP-9 induced the apoptosis of normal primary mammary epithelial cells

Molecule: CN[C@@H]1C[C@H]2O[C@@](C)([C@@H]1OC)n1c3ccccc3c3c4c(c5c6ccccc6n2c5c31)C(=O)NC4 [STS, staurosporine]
effect of Bcl-2 overexpression on apoptosis [8]: attenuated by Bcl-2 overexpression in Jurkat cells
effect of Bcl-2 knockout on death effect (Bcl-2^−/−MEFs): enhanced in Bcl-2^−/−MEFs
effect of stable Bcl-2 expression on killing (CEM leukemia cells): prevented the killing

Molecule: GFP-Nur77/478-504: residues 478–504 of Nur77 fused with green fluorescence protein (GFGDWIDSILAFSRSLHSLLVDVPAFA; also: fused with GFP, end not given here)
Bax activation, Bcl-2^−/−MEFs (Bax): Expression of Bcl-2 in Bcl-2^−/−MEFs restores Bax activation by NuBCP
binding to Bcl-B (Bcl-B): bound to anti-apoptotic Bcl-2 family members, Bcl-B and Bfl-1
binding to Bfl-1 (Bfl-1): bound to anti-apoptotic Bcl-2 family members, Bcl-B and Bfl-1
co-localization with RFP-Mito [9]: co-localized extensively with RFP-Mito
